ERAP1 inh: ERAP1 (human) enzyme inhibition; Q9NZ08; recombinant ERAP1, Leu-AMC fluorescence, 60 min; inhibition, % at 10.7 µM; 0.15% of 340,000 active;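 active = mean replicate inhibition of at least 30%, or all replicates individually reaching that 30% level; inactive = mean below 30% and not every replicate reaching it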;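 note: 0% = neutral control wells and 100% = L-leucinethiol positive control wells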
Target sequence (Q9NZ08 whole entry, looked up): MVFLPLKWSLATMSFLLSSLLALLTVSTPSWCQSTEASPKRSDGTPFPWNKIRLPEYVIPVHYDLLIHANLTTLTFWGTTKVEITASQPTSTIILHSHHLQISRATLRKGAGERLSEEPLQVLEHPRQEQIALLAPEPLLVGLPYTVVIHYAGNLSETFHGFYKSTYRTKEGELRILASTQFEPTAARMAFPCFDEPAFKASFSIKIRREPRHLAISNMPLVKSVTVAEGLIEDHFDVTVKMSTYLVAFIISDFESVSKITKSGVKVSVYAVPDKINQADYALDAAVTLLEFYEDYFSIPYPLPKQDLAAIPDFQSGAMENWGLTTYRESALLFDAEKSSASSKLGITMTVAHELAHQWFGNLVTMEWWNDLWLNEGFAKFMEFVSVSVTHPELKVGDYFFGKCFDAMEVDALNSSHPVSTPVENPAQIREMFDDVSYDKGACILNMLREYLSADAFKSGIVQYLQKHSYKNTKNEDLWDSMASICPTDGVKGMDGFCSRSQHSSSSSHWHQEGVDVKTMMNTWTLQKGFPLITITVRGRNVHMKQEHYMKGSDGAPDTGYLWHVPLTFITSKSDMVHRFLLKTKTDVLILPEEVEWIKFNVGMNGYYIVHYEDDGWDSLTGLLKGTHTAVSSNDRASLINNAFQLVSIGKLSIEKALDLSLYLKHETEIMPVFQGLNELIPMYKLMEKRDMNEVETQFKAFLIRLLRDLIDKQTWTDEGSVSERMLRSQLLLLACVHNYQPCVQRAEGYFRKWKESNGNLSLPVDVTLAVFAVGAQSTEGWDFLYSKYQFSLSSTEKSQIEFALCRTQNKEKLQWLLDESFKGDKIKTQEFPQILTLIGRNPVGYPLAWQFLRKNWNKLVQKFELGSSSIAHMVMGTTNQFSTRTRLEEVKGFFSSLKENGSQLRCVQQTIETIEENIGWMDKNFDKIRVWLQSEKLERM
DENV2 CPE: protects cells from dengue virus 2 cytopathic effect. DENV2-infected cells, cytopathic effect rescue, plate reader. CPE inhibition, % at 9.99 µM. 1.7% of 350,000 active. AID 651640; in the data active = CPE inhibition above about 20%, passing the limit was not always enough; tested in BHK-21 cells;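 note: 0% = median of neutral control wells and 100% = median of positive control wells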
miR-122 sensor: blocks miR-122 activity in Huh7 sensor cells. Huh7 miR-122 Renilla luciferase sensor, 48 h; neutral wells = 0, positive control = 100. activation (reporter increase), % at 12.5 µM. 0.3% of 340,000 active. AID 602342;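 active = mean replicate activation score at least 90 and every replicate individually at or above 90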;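 note: higher luciferase means less miR-122 activity so hits act as miR-122 inhibitors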
INS-1E GSIS act: GLuc luminescence reporter in INS-1E cells, primary screen for activators of glucose-dependent secretion of insulin; INS-1E GLuc reporter insulin secretion, 2-3 h; 0.61% of 370,000 active; activation, % at 16.6 µM;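 active = lowest replicate activation of at least 40%, so every replicate reaches that level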;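 note: 0% = median of neutral control wells and 100% = median of IBMX positive control wells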
E-selectin induc: E-selectin induction on HUVECs; AID 686992; 0.37% of 260,000 active; HUVEC E-selectin immunofluorescence imaging; normalized: neutral wells 0, TNF-alpha wells 100; activation, % at 7.58 µM; P16581;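 active = mean E-selectin-positive cell signal at least 10% of the positive control, reached in at least 60% of replicates, without over 20% cell loss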
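assay system = HUVEC, human umbilical vein endothelial cells | input = 3,000 HUVEC seeded per well | medium = EGM-2 growth medium on 0.1% gelatin-coated wells | dosing = one compound dose added by pin transfer | signal = immunofluorescence imaging | read-out basis = % PE-positive cells | control set = TNF-alpha, DMSO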
CFTR F508del cor: CFTR F508del correction in bronchial cells; 0.36% of 350,000 active; activity (quench increase), % at 7.58 µM; AID 720511; CFBE cells, YFP halide quenching; stimulated with forskolin plus potentiator P3; % fluorescence drop versus neutral controls;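 active = mean added fluorescence quench of at least 8% versus neutral control, with both replicates also reaching 8%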;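 note: cells transiently co-express mutant CFTR-F508del with the halide-sensitive YFP; corrector assay measuring rescue of mutant channel to the surface after 24 h compound exposure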
An asterisk follows results filed as active; ! = a repeat was not active; [ ] = dose if it differs, or a comment. Only some compounds are listed: those with a hit (about 2.6% of all), similar ones and a draw of the others.

How did COCC(=O)Nc1ccc2c(c1)[C@H]1C[C@@H](CC(=O)O)O[C@@H](CO)[C@H]1O2 do in these assays?
ERAP1 inh: -3; DENV2 CPE: 43*; INS-1E GSIS act: 15; E-selectin induc: 0; CFTR F508del cor: -1

What do the screens show for `O=C(O)CSc1ncnc2nc[nH]c12`?
miR-122 sensor: -5

How did C[C@@H]1CCCCO[C@H](CN(C)Cc2ccc(C(=O)O)cc2)[C@@H](C)CN([C@@H](C)CO)C(=O)c2cc(NC(=O)C3CCCCC3)ccc2O1 do in these assays?
ERAP1 inh: -2; DENV2 CPE: -3; miR-122 sensor: -1[16.7 µM]; INS-1E GSIS act: 8; E-selectin induc: 0; CFTR F508del cor: -1

What do the screens show for `CCC(=O)N1C[C@H](O)COC[C@H]2O[C@@H](CC(=O)NCc3ccc(Oc4ccccc4)cc3)CC[C@@H]21`?
ERAP1 inh: -5; DENV2 CPE: 92*; miR-122 sensor: 1[16.7 µM]; INS-1E GSIS act: 0; E-selectin induc: 0; CFTR F508del cor: 1

What do the screens show for `CNC(=O)C[C@H]1CC[C@H]2[C@@H](COc3ccc(NC(=O)c4cc(C)on4)cc3C(=O)N2C)O1`?
DENV2 CPE: 4; miR-122 sensor: 12[16.7 µM]; INS-1E GSIS act: 10; E-selectin induc: 0; CFTR F508del cor: 0

What do the screens show for `C[C@H](CO)N1C[C@H](C)[C@@H](CN(C)C(=O)Nc2ccc(F)cc2)Oc2ncc(-c3ccc(F)cc3)cc2C1=O`?
ERAP1 inh: -1; DENV2 CPE: 24*!; miR-122 sensor: 9; INS-1E GSIS act: -26; E-selectin induc: 0; CFTR F508del cor: -1

What do the screens show for `CCn1c2ccccc2c2cc(NC(=O)COC(=O)c3cc(OC)c(OC)cc3OC)ccc21`?
ERAP1 inh: 1; DENV2 CPE: 41*; INS-1E GSIS act: 13; CFTR F508del cor: 1

Results for Cc1ccc(S(=O)(=O)N2CCCCC2CCNC(=O)C(=O)NCc2ccncc2)cc1 (stereo not drawn) ?
ERAP1 inh: 0; DENV2 CPE: 3; INS-1E GSIS act: -1; E-selectin induc: -1; CFTR F508del cor: 3

What do the screens show for `Cc1nc(N)[nH]c(=O)c1CCCNS(=O)(=O)c1ccc([N+](=O)[O-])cc1`?
ERAP1 inh: 2; DENV2 CPE: 4; miR-122 sensor: 16; E-selectin induc: 2; CFTR F508del cor: 8.1*

What do the screens show for `O=C(NCc1nc2ccccc2[nH]1)C1=C[C@@H](c2ccc(C(F)(F)F)cc2)C[C@@H](OCCCCO)O1`?
ERAP1 inh: 3; DENV2 CPE: -10; miR-122 sensor: -5; INS-1E GSIS act: -13; E-selectin induc: 1; CFTR F508del cor: 1

Results for O=[N+]([O-])c1cc(S(=O)(=O)O)cc([N+](=O)[O-])c1NN(c1ccccc1)c1ccccc1 ?
ERAP1 inh: 5; DENV2 CPE: 0; miR-122 sensor: -7; E-selectin induc: 56*; CFTR F508del cor: 2

What do the screens show for `COc1cccc(-c2cnc3c(c2)C(=O)N([C@@H](C)CO)C[C@@H](C)[C@@H](CN(C)C(=O)Nc2ccccc2F)O3)c1`?
ERAP1 inh: 4; DENV2 CPE: 11; miR-122 sensor: -4[16.7 µM]; INS-1E GSIS act: -1; E-selectin induc: 0; CFTR F508del cor: 1

Results for C[C@@H]1CN([C@H](C)CO)C(=O)c2cc(NS(=O)(=O)c3ccc(F)cc3)ccc2O[C@@H](C)CCCCO[C@@H]1CN(C)S(=O)(=O)c1cccs1 ?
ERAP1 inh: 0; DENV2 CPE: -7; miR-122 sensor: -12[16.7 µM]; INS-1E GSIS act: -8; CFTR F508del cor: 1

How did CCN(C(=O)CSc1ncccn1)c1cccc2ccccc12 do in these assays?
ERAP1 inh: -1; DENV2 CPE: 7; miR-122 sensor: -3; INS-1E GSIS act: 48*; E-selectin induc: -1; CFTR F508del cor: 2

Screens deposited in PubChem BioAssay by Broad Institute.
